Screens: PubChem, several laboratories
This is one part of a sample in which hits are shown more often than they occur.
Phagocyt inh – macrophage phagocytosis inhibition; inhibition, % at 5 µM; J774A.1 macrophage IgG-bead phagocytosis, imaging; actives 0.07% (n = 110,000); AID 1029;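 active means inhibition above the mean of the plate negative controls plus 5 SD, cut at about 13% in these data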;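 further: phagocytic index as fraction of beads internalized from green versus red external bead signal; plate controls were DMSO negative control for no effect and cytochalasin-D positive control for full effect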
H69AR inhibit – blocks growth of human H69AR lung tumor cells | H69AR lung tumor viability, ATP luminescence, 72 h; stronger effect = lower value | viability, % at 10 µM | actives 6% (n = 85,000) | AID 598;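 active means viability at or below 40%; inactive means viability above 40%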;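 further: multidrug resistant small cell line overexpressing MRP-1 efflux transporter; 100% = mean luminescence of untreated control wells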
HUVEC inhibit – human endothelial cell proliferation inhibition | HUVEC proliferation, CellTiter-Glo luminescence, 72 h; stronger effect = lower value | viability, % at 10 µM (by protocol) | actives 1.1% (n = 86,000);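 active means viability at or below 30%; inactive means viability above 30%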;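 further: 100% = median luminescence of DMSO-only cell control wells on each plate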
bCat KO growth – beta-catenin-lacking colon tumor cell growth suppression. HCT116 beta-catenin knockout viability, CellTiter-Glo, 60 h; stronger effect = lower value. viability, % at 10 µM. actives 1.5% (n = 140,000). AID 818;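 active means viability at or under a set limit, the compound median less 4 SD, cut at about 6% in these data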;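 further: 0% = Hyamine 1622 control at 20 µM and 100% = untreated cell control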
Lung fibro prol – blocks proliferation of human lung fibroblasts; LL 47 human lung fibroblast viability, ATP luminescence; stronger effect = lower value; viability, % at 10 µM; actives 1.1% (n = 85,000);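 active means viability at or below 50% in the single dose screen; inactive means viability above 50%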;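 further: compound exposure lasted 72 h before the ATP readout; 100% = median luminescence of untreated cell-only wells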
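Benchmarks: Cell-only wells, no compound | Test system: LL 47 human lung fibroblasts, passage 12 or lower | Input: 1,150 cells/well | Measured by: CellTiter-Glo luminescence measuring cellular ATP | Medium: IMEM, 15% FBS supplement | Schedule: Overnight attachment after seeding, then 72 h compound exposure at 37 °C | Doses: Compound addition at 0.1% DMSO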
HCT116 PTEN-null – PTEN-deleted cell growth suppression | HCT116 PTEN-null viability, CellTiter-Glo, 60 h; stronger effect = lower value | viability, % at 10 µM | actives 1.2% (n = 140,000);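 active means viability at or below a set limit, 4 SD under the median of all tested compounds, cut at about 3.7% in these data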;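 further: PTEN knockout HCT116 line with beta catenin targeted HCT116 as companion control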
* marks the source's active call; other numbers are inactive results.

N#Cc1cc2c(nc1SCC(=O)Nc1sc3c(c1C#N)CCC3)CCC2 was read as H69AR inhibit 34*, HUVEC inhibit 57, bCat KO growth 104, Lung fibro prol 86 and HCT116 PTEN-null 88.
`CCCc1cc(-c2ccc(O)c(OCC)c2)c(C#N)c(N)n1` gave Phagocyt inh -2, H69AR inhibit 48, HUVEC inhibit 87, bCat KO growth 86, Lung fibro prol 91 and HCT116 PTEN-null 82.
CC(C)c1nc(SCC(=O)Nc2cccc(C(F)(F)F)c2)c2c(=O)n(C)c(=O)n(C)c2n1 was read as H69AR inhibit 49, HUVEC inhibit 76, bCat KO growth 58, Lung fibro prol 80 and HCT116 PTEN-null 51.
`COc1cc(OC)cc(C(=O)Nc2ccc(-c3nc4ccccc4o3)cc2)c1` gave Phagocyt inh -4, H69AR inhibit 30*, HUVEC inhibit 35, bCat KO growth 77, Lung fibro prol 108 and HCT116 PTEN-null 69.
`COc1ccc2c(c1)CCc1c(C(=O)NCc3ccc(Cl)cc3)noc1-2` gave Phagocyt inh -1, H69AR inhibit 51, HUVEC inhibit 89, bCat KO growth 82, Lung fibro prol 105 and HCT116 PTEN-null 99.
For N#CC(Cc1ccc(OC(F)F)cc1)c1nc2ccccc2[nH]1 (centres undefined) the results were Phagocyt inh -16, bCat KO growth 74 and HCT116 PTEN-null 65.
Screening Cc1ccc(-c2noc(CCC(=O)NCCCN3CCN(c4ccc(F)cc4)CC3)n2)cc1 returned Phagocyt inh -1, H69AR inhibit 27*, HUVEC inhibit 75, bCat KO growth 12, Lung fibro prol 58 and HCT116 PTEN-null 9.
`Cc1cc(C(=O)NCCN2C(=O)S/C(=C\c3cccs3)C2=O)ccc1[N+](=O)[O-]` gave Phagocyt inh 2, bCat KO growth 96 and HCT116 PTEN-null 89.
For O=C(Nn1cnnc1)c1ccccc1-c1ccccc1 the results were Phagocyt inh 0, H69AR inhibit 95, HUVEC inhibit 96, bCat KO growth 98, Lung fibro prol 103 and HCT116 PTEN-null 107.
O=C(COC(=O)[C@@H]1CC(O)CN1S(=O)(=O)c1ccccc1[N+](=O)[O-])Nc1ccc2ccccc2c1 (some centres undefined) was read as Phagocyt inh -3, bCat KO growth 92 and HCT116 PTEN-null 103.
For CCn1cc([N+](=O)[O-])c(C(=O)Nc2nc(-c3ccc(C)cc3)c(C)s2)n1 the results were Phagocyt inh -2, bCat KO growth 6 and HCT116 PTEN-null 3.3*.
`O=C1CCCc2c1[nH]c1ccccc21` gave Phagocyt inh -2, H69AR inhibit 91, HUVEC inhibit 88, bCat KO growth 90, Lung fibro prol 100 and HCT116 PTEN-null 93.
For Cc1ccc(NC(=O)CSc2nnc(Cn3c(=O)sc4ccccc43)n2C)cc1Cl the results were H69AR inhibit 29*, HUVEC inhibit 44, bCat KO growth 85, Lung fibro prol 99 and HCT116 PTEN-null 95.
For CCOc1cc(/C=N/N=C(N)N)ccc1OCc1ccc(Cl)cc1 the results were Phagocyt inh 6, bCat KO growth 1.3* and HCT116 PTEN-null 1.2*.
Screening Oc1ccc(CN2CCCc3ccccc32)c2cccnc12 returned Phagocyt inh -1, H69AR inhibit 34*, HUVEC inhibit 86, bCat KO growth 10, Lung fibro prol 59 and HCT116 PTEN-null 5.
Screening O=c1ccc2cc3c([nH]c4ccc(Br)cc43)oc-2c1O returned H69AR inhibit 23*, HUVEC inhibit 101, bCat KO growth 98, Lung fibro prol 87 and HCT116 PTEN-null 100.
Screening CCN(CC)c1ccc(/C=N/NC(=O)c2cccc(S(=O)(=O)Nc3ccccc3OC)c2)c(O)c1 returned Phagocyt inh -4, bCat KO growth 5.3* and HCT116 PTEN-null 10.
For CCOC(=O)CSC1=C(C#N)C(c2ccc3c(c2)OCO3)CC(=O)N1 (centres undefined) the results were Phagocyt inh -1, H69AR inhibit 23*, HUVEC inhibit 69, bCat KO growth 51, Lung fibro prol 79 and HCT116 PTEN-null 49.
`Cc1ccc(-c2csc3ncnc(NCCN4CCOCC4)c23)cc1` gave Phagocyt inh -2, H69AR inhibit 27*, HUVEC inhibit 93, bCat KO growth 92, Lung fibro prol 91 and HCT116 PTEN-null 93.
`CC(=O)/C=C(\C)Nc1ccc(-c2cnc(-c3ccccc3)o2)cc1` gave H69AR inhibit 67, HUVEC inhibit 86, bCat KO growth 74, Lung fibro prol 92 and HCT116 PTEN-null 93.
O=C(Nc1cc(C(F)(F)F)ccc1N1CCOCC1)C1Cc2ccccc2CN1C(=O)c1ccco1 (centres undefined) was read as Phagocyt inh 0, H69AR inhibit 77, HUVEC inhibit 91, bCat KO growth 72, Lung fibro prol 92 and HCT116 PTEN-null 63.
Screening CC(C)c1nc(SCC(=O)Nc2ccc3c(c2)OCCO3)c2c(=O)n(C)c(=O)n(C)c2n1 returned Phagocyt inh 0, H69AR inhibit 31*, HUVEC inhibit 75, bCat KO growth 76, Lung fibro prol 106 and HCT116 PTEN-null 81.
For COc1ccc(N2CCCn3c2nc2c3c(=O)n(CCc3ccccc3)c(=O)n2C)cc1 the results were Phagocyt inh 0, H69AR inhibit 59, HUVEC inhibit 72 and Lung fibro prol 100.
`CCc1nnc(NC(=O)c2ccc(S(=O)(=O)N(CCOC)CCOC)cc2)o1` gave Phagocyt inh -2, H69AR inhibit 66, HUVEC inhibit 98, bCat KO growth 99, Lung fibro prol 98 and HCT116 PTEN-null 96.
Cc1csc(NC(=O)c2cc3c(s2)CCCC3)n1 was read as Phagocyt inh 1, H69AR inhibit 65, HUVEC inhibit 65, bCat KO growth 61, Lung fibro prol 77 and HCT116 PTEN-null 69.
For CC1CCCN(S(=O)(=O)c2ccccc2[N+](=O)[O-])C1 (centres undefined) the results were Phagocyt inh -14, bCat KO growth 90 and HCT116 PTEN-null 94.
Cc1cc(Cl)ccc1OCCCC(=O)NO was read as Phagocyt inh -1, H69AR inhibit 3.1*, HUVEC inhibit 92, bCat KO growth 67, Lung fibro prol 81 and HCT116 PTEN-null 77.
Screening Fc1ccc(Sc2cc(Cl)c(-c3ccccc3)nn2)cc1 returned bCat KO growth 82 and HCT116 PTEN-null 87.
Screening CCOC(=O)c1nnn(CC(=O)N2N=C(c3ccc(Cl)cc3)CC2c2ccccc2)c1C(=O)OCC (centres undefined) returned H69AR inhibit 19*, HUVEC inhibit 75, bCat KO growth 67, Lung fibro prol 68 and HCT116 PTEN-null 72.
